This is a sample that favours compounds with a hit; in the whole collection about 3.5% have one here.
MrgX1 PAM: positive allosteric modulators of MrgX1, primary screen, HEK293 cells, Fluo-4 calcium flux | AID 588675, 2011 | Mas-related G-protein coupled receptor member X1 (Homo sapiens), Q96LB2 | B-score at 10 µM | FDSS; stronger effect = higher value | 0.63% of 310,000 active;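 active = plate-corrected calcium response at least 3 library SD above typical, normal starting fluorescence, not activating the receptor alone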;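 also: compound read alongside a low EC10 to EC30 dose of BAM8-22 agonist; peak minus trough fluorescence over baseline measured at the second addition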
Target sequence (Q96LB2 whole entry, looked up): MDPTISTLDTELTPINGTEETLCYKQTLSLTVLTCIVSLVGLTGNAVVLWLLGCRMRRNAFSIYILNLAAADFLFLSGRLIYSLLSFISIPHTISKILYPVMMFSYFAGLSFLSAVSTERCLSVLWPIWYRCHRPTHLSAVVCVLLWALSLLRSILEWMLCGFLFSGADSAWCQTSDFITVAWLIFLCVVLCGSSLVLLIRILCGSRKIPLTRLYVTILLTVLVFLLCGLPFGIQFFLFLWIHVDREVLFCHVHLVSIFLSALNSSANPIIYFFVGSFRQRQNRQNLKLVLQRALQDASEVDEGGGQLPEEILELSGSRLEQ
RGS4 block: RGS4 inhibitors, primary screen, cell-based, HEK293 M3R inducible RGS4, calcium flux. Regulator of G-protein signaling 4 (Homo sapiens), P49798. Fluo-4 calcium flux; stronger effect = higher value; triggered by carbachol at its EC20. B-score at 10 µM. 0.45% of 310,000 active. AID 463165, 2010;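 active = B-score, a plate-corrected calcium signal, over three deviations above library mean, with baseline fluorescence within five deviations of library mean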;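 also: RGS4 expression induced by doxycycline in cells with stable M3 receptor; B-score is computed from the integrated fluorescence ratio over baseline after carbachol; higher B-score means a larger calcium signal and so more RGS4 inhibition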
Target sequence (P49798 whole entry, looked up): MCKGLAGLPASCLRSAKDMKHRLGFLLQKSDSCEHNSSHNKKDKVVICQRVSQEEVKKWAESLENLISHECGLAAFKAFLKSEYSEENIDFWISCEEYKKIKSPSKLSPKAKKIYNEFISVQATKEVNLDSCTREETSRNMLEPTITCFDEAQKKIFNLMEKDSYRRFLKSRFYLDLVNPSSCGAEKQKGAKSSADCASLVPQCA
MrgX1 antag: antagonists of human MrgX1 receptor, primary screen, HEK293 cells, Fluo-4 calcium flux. 1.3% of 310,000 active. B-score at 10 µM. AID 588676, 2011. Mas-related G-protein coupled receptor member X1 (Homo sapiens), Q96LB2. BAM8-22 antagonism; stronger effect = lower value;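 active = calcium-response B-score plate-corrected more than 3 library SD below zero, starting fluorescence within 5 deviations, no agonist response on first addition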;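 also: peak minus trough fluorescence over baseline after final BAM8-22 challenge near maximal dose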
MrgX1 agonist: agonists of human MrgX1 receptor, primary screen, HEK293 cells, Fluo-4 calcium flux | Mas-related G-protein coupled receptor member X1 (Homo sapiens), Q96LB2 | Fluo-4 calcium fluorescence, agonist mode; stronger effect = higher value | B-score at 10 µM | 0.44% of 310,000 active | AID 588627, 2011;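 active = calcium response B-score plate-corrected fluorescence ratio at least 3 library SD, with starting fluorescence B-score inside 5 SD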
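Test system: HEK293 cells stably expressing human MrgX1 receptor; amount: 15,000 cells per well; doses: compound delivered in addition one of three; times: overnight plating before 1 h dye loading; detection: Fluo-4 NW calcium-flux fluorescence, kinetic read; read-out basis: B-scored fluorescence response ratio; controls: positive and negative controls per plate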
RGS4 pot: RGS4 potentiators or activators, primary screen, cell-based, HEK293 M3R inducible RGS4, calcium flux; B-score at 10 µM; 0.92% of 310,000 active; AID 463111, 2010; carbachol calcium flux Fluo4; stronger effect = lower value;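 active = B-score of the integrated calcium signal more than 4 SD below the library mean, with starting fluorescence not abnormally high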;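 also: negative B-score means reduced calcium response which marks RGS4 activation or potentiation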
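Also added: carbachol at ECmax as muscarinic agonist stimulus; Assay system: HEK293 cells with stable M3R and inducible RGS4; Timing: overnight RGS4 induction, 30 min dye load 37 °C, 20 min compound RT; Measured by: Fluo4-AM (2 µM) calcium-flux fluorescence, kinetic read.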
MrgX1 ag confirm: MrgX1 receptor agonists, duplicate retest, confirmation, HEK293 cells, Fluo-4 calcium flux; shares compounds with MrgX1 agonist; Fluo-4 calcium fluorescence, FDSS; activation, % at 10 µM; 78% of 600 active; AID 602412, 2012;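 active = calcium signal rise, corrected for plate position, at least 3 library SD high, with starting brightness within 5 such deviations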
HEK293 Ca flux: nonspecific calcium signal in parental HEK293, confirmation, counter-screen for MrgX1 antagonist project, parental HEK293 cells, Fluo-4 calcium flux; shares compounds with MrgX1 antag; Fluo-4 calcium fluorescence, FDSS; fluorescence ratio F(max-min)/F0 at 10 µM; 2% of 4,000 active; AID 624111, 2012;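 active = duplicate-averaged calcium fluorescence ratio at least three times the standard deviation of buffer wells, a nonspecific response in parental cells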
HEK293 Ca counter: calcium response in parental HEK293 cells, primary screen, counter-screen for MrgX1 allosteric activator project, cell-based, Fluo-4 calcium flux, duplicate. shares compounds with MrgX1 antag. 0.4% of 4,000 active. Fluo-4 fluorescence ratio; stronger effect = higher value. fluorescence ratio F(max-min)/F0 at 10 µM;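 active = calcium fluorescence ratio, averaged over duplicates, at least 3 SD of the buffer-well ratio, meaning a nonspecific response in receptor-free cells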;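 also: untransfected parental HEK293 lacking MrgX1 used as counterscreen for MrgX1 allosteric activators; fluorescence change taken during the second addition on a kinetic imager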
HEK293 Ca cntr2: calcium response in parental HEK293 cells, primary screen, counter-screen for MrgX1 agonist project, cell-based, Fluo-4 calcium flux, duplicate, agonist mode | 8.7% of 4,000 active | Fluo-4 calcium fluorescence (FDSS); stronger effect = higher value | shares compounds with MrgX1 antag | fluorescence ratio F(max-min)/F0 at 10 µM;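 active = calcium fluorescence ratio at least three times the spread of buffer wells, meaning a non-specific response in parental cells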
A number is an active result; i = inactive; nt = not tested or not shown.

SMILES	MrgX1 PAM	RGS4 block	MrgX1 antag	MrgX1 agonist	RGS4 pot	MrgX1 ag confirm	HEK293 Ca flux	HEK293 Ca counter	HEK293 Ca cntr2
O=C(N/N=C/c1cccc([N+](=O)[O-])c1O)C(O)(c1ccccc1)c1ccccc1	i	i	i	65.6	i	115.7%	i	i	i
Cc1cc(N2CCC(C)CC2)nc(NCc2ccccc2)n1	i	i	i	45.7	-7.02	148.2%	i	i	i
COC(=O)c1cc(CSC(=N)N)ccc1OCCC(C)C	i	i	i	37.4	i	200.1%	i	i	i
COc1cc(/C=C/C(=O)O)ccc1O	i	i	i	i	i	nt	nt	nt	nt
Cc1cc(C)nc(/N=C(\N)Nc2cccc(OCc3ccccc3)c2)n1	i	i	i	153	i	522.8%	i	i	99.9
Cc1ccc(NC(=O)[C@@H]2CCC(=O)N2C2OC(=O)c3ccccc32)cc1Cl (stereo partly drawn)	i	i	i	i	i	nt	nt	nt	nt
CC(Oc1ccccc1)C(=O)Nc1nnc(S(=O)(=O)N(C)c2ccccc2)s1 (stereo not drawn)	i	i	i	29	i	95.2%	i	i	45.8
Cc1cc(C)n(-c2nc(C)nc(NCc3ccccc3)n2)n1	i	i	i	34	i	130%	i	i	i
CCOC(=O)C1=C(CN2CCC(C)CC2)NC(=O)NC1c1ccc(Cl)cc1 (stereo not drawn)	i	i	i	39	i	195%	i	i	i
O=C(Nc1ccccc1C(=O)O)c1cccc(S(=O)(=O)Nc2ccc(Br)cc2)c1	i	i	i	i	i	nt	nt	nt	nt
O=C(O)c1cnn(-c2nc(-c3cccc(F)c3)cs2)c1C(F)(F)F	i	i	i	48.1	i	155.9%	i	i	i
Cc1cc(NS(=O)(=O)c2cc(Cl)sc2Cl)no1	i	i	i	i	i	nt	nt	nt	nt
COc1ccc(OC)c(/C=C2\SC(=S)N(Cc3cccnc3)C2=O)c1	i	i	i	i	i	nt	nt	nt	nt
C=C(C)Cn1c(-c2ccccc2)nc2ccccc21	i	i	i	30.7	i	131.0%	i	i	i
Nc1c(C(=O)c2ccccc2)sc2snc(SCC(=O)c3ccccc3)c12	i	i	i	32	i	225%	0.41	i	55
Cc1[nH]nc2c1C(c1ccc(-c3ccc(Cl)cc3)o1)C(C#N)=C(N)O2 (stereo not drawn)	i	i	i	34	i	i	i	i	i
CN(C)CC#CCC(O)(c1ccccc1)c1ccccc1	i	i	i	i	i	nt	nt	nt	nt
COc1ccc(CCN2C(=NC(=O)CC(C)C)SC3CS(=O)(=O)CC32)cc1 (stereo not drawn)	i	i	i	i	i	nt	nt	nt	nt
COC(=O)c1c(Cl)c2n3ccccc3c(C)c(-c3ccccc3)c-2c1C(=O)OC	i	i	i	27.2	i	i	i	i	i
CCOC(=O)Nc1ccc2c(c1)N(C(=O)CCN1CCN(C)CC1)c1ccccc1S2	i	i	i	i	i	nt	nt	nt	nt
CCOCCCNS(=O)(=O)c1ccccc1	i	i	i	i	i	nt	nt	nt	nt
CCOc1ccc(-c2nnc3n2N=C(c2ccc(OC)cc2)CS3)cc1	i	i	i	i	i	nt	nt	nt	nt
CCOC(=O)CC(=O)CSc1nc(-c2cccnc2)ccc1C#N	i	i	i	37	i	275%	i	i	66
CN(C)CCCNC(=O)/C(=N\O)c1ccccc1	i	i	i	i	i	nt	nt	nt	nt
COC(=O)C1=C(C)OC(N)=C(C#N)C1c1cc(OC)c(OCC(N)=O)cc1Cl (stereo not drawn)	i	i	i	43	i	230%	i	i	56
SMILES	MrgX1 PAM	RGS4 block	MrgX1 antag	MrgX1 agonist	RGS4 pot	MrgX1 ag confirm	HEK293 Ca flux	HEK293 Ca counter	HEK293 Ca cntr2
N#Cc1ccc(C(=O)Nc2cccc(NC(=O)c3ccco3)c2)c(F)c1	i	i	i	i	i	nt	nt	nt	nt
Cc1c([C@@H]2C[C@H]3CN(Cc4cccc(Cl)c4)C(=O)[C@]34CCCN24)cnn1C	i	i	i	i	i	nt	nt	nt	nt
Cn1c(=O)c(=O)n(C)c2cc(S(=O)(=O)N3CCCC3C(=O)Nc3ccccc3F)ccc21 (stereo not drawn)	i	i	i	i	i	nt	nt	nt	nt
O=C(NC(=S)NNC(=O)c1cccs1)c1ccccc1	i	i	i	132	i	547%	i	i	107
CC(NC(=O)C1(c2cccs2)CCOCC1)c1ccccc1 (stereo not drawn)	i	i	i	i	i	nt	nt	nt	nt
Cc1ccc(-n2ncc3c(NCc4ccc5c(c4)OCO5)ncnc32)c(C)c1	i	i	i	32	i	224%	i	i	48
COc1ccc(N2CC(O)=C(c3nc(-c4ccc(F)cc4)cs3)C2=N)cc1Cl	i	i	i	i	i	nt	nt	nt	nt
COC(=O)c1c(NC(=O)c2cccnc2Cl)sc(C(=O)N(C)C)c1C	i	i	i	i	i	nt	nt	nt	nt
CCOC(=O)c1ccc2c(c1)N(CC#N)C(=O)C(C)(C)O2	i	i	i	50	i	109%	i	i	46
COC(=O)c1c(NC(=O)CN2C(=O)NC3(CCc4ccccc4C3)C2=O)sc2c1CCCCC2 (stereo not drawn)	i	i	i	29.1	i	224.9%	i	i	75.2
O=C(c1nn(Cc2ccccc2)c(=O)c2ccccc12)N1CCN(c2ccccn2)CC1	i	i	i	i	i	nt	nt	nt	nt
Cc1ccc(-c2ccc(C3C(C#N)=C(N)Oc4n[nH]c(C)c43)o2)cc1 (stereo not drawn)	i	i	i	37	i	129%	i	i	i
CCn1cnc2cc(NCc3ccc(Br)cc3)ccc21	i	i	i	34.1	i	197.2%	i	i	i
Cc1ccc(-n2nc(C)c3c2OC(N)=C(C#N)C3c2ccccc2F)cc1 (stereo not drawn)	i	i	i	27	i	163%	i	i	i
COC(=O)C1=C(C)OC(N)=C(C#N)C1c1ccccc1F (stereo not drawn)	i	i	i	27	i	170%	i	i	64
Cn1c2c(c(=O)n(C)c1=O)[C@@]1(C(=O)Nc3ccccc31)C(C#N)=C(N)O2	i	i	i	41	i	173%	i	i	i
O=c1c2cc(Br)ccc2nc(-c2cccc(C(F)(F)F)c2)n1O	i	i	i	119	i	619.8%	i	i	144
COc1ccc(N(CC(=O)Nc2cc(OC)ccc2OC)S(C)(=O)=O)cc1	i	i	i	i	i	nt	nt	nt	nt

From PubChem BioAssay
